Test results as given in ChEMBL document CHEMBL1122544, “Azasteroids as inhibitors of rat prostatic 5 alpha-reductase” (J Med Chem, 1984).

Molecular target: T1, 3-oxo-5-alpha-steroid 4-dehydrogenase 1 (Rattus norvegicus) (UniProt P24008)
T1 sequence (whole entry): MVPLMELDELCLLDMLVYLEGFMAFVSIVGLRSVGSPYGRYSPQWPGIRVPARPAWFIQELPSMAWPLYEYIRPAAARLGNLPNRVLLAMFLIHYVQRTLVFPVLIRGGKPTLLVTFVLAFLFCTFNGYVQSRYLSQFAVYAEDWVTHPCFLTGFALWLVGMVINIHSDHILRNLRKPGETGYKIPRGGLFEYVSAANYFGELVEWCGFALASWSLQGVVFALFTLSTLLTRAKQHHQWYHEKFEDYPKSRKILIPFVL
Test: In vitro inhibitory activity against rat prostatic 5-alpha-reductase (150 ng/tube)
Outline: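 Rat prostatic enzyme preparation incubated with radioactive T and excess NADPH in 0.21 mL medium; 150 ng steroid per incubation (approx. 2 μM). Read-out is percent prevention of [³H]T conversion to [³H]DHT vs. control incubation without inhibitor. Duplicate assays, progesterone (150 ng) or a reference azasteroid (25 ng) as positive controls; most values single, separate determinations, approximate.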

| SMILES | inhibition [%] |
| --- | --- |
| CC12COC(=O)C=C1CCC1C2CCC2(C)C1CC[C@]2(C)O (some centres not stated) | 8 |
| CN1C(=O)CCC2(C)C3CCC4(C)C(CC[C@@H]4CN)C3CCC12 (some centres not stated) | 80 |
| CC(=O)N[C@H]1CCC2C3CCC4N(C)C(=O)CCC4(C)C3CCC21C (some centres not stated) | 76 |
| COC(=O)[C@H]1CCC2C3CC[C@H]4CC(=O)OCC4(C)C3CCC21C (some centres not stated) | 0 |
| CC12CCNC(=O)C1CCC1C2CCC2(C)C1CC[C@@H]2O (some centres not stated) | 0 |
| CC(C(=O)O)[C@H]1CC[C@H]2[C@@H]3CCC4N(C)C(=O)CC[C@]4(C)[C@H]3CC[C@]12C (some centres not stated) | 96 |
| CN1C(=O)CCC2C3CCC4(C)C(CC[C@@H]4O)C3CCC21 (some centres not stated) | 81 |
| CC(=O)O[C@H]1CCC2C3CC[C@H]4CN(C(C)=O)CCC4(C)C3CCC21C (some centres not stated) | 33 |
| CCN(CC)C(=O)[C@H]1CCC2C3CCC4N(C)C(=O)/C(=C/O)CC4(C)C3CCC21C (some centres not stated) | 48 |
| CCN(CC)C(=O)[C@H]1CCC2C3CCC4N(C)C(=N)CCC4(C)C3CCC21C (some centres not stated) | 22 |
| CCN(CC)C(=O)[C@H]1CCC2C3CCC4N(C)C(=S)CCC4(C)C3CCC21C (some centres not stated) | 50 |
| CC(=O)O[C@H]1CCC2C3CC[C@H]4CNC(=O)CC4(C)C3CCC21C (some centres not stated) | 0 |
| CC(=O)[C@H]1CC[C@H]2[C@@H]3CC[C@H]4CS(=O)(=O)C[C@]4(C)[C@H]3CC[C@]12C (stereo in doubt; 44) | 13 |
| CC(=O)[C@H]1CC[C@H]2[C@@H]3CC[C@H]4CS(=O)(=O)C[C@]4(C)[C@H]3CC[C@]12C (stereo in doubt; 43) | 13 |
| CCN(CC)C(=O)[C@H]1CCC2C3CC[C@H]4N(C)C(=O)[C@H](O)CC4(C)C3CCC21C (some centres not stated) | 46 |
| CN1C(=O)CC[C@@]2(C)C1CC[C@H]1[C@@H]3CC[C@H](O)[C@@]3(C)CC[C@@H]12 (some centres not stated) | 72 |
| CCN(CC)C(=O)[C@H]1CCC2C3CCC4N(C)C(=O)C(=O)CC4(C)C3CCC21C (some centres not stated) | 78 |
| CCN(CC)C(=O)C(C)[C@H]1CC[C@H]2[C@@H]3CCC4N(C)C(=O)CC[C@]4(C)[C@H]3CC[C@]12C (some centres not stated) | 83 |
| COC(=O)[C@H]1CCC2C3CCC4N(C)C(=O)CCC4(C)C3CCC21C (some centres not stated) | 96 |
| CCN(CC)C(=O)[C@H]1CCC2C3CCC4N(C)C(=O)C5OC5C4(C)C3CCC21C (some centres not stated) | 19 |
| CCN(CC)C(=O)[C@H]1CCC2C3CC[C@H]4N(C)C(=O)[C@@H](C)CC4(C)C3CCC21C (some centres not stated) | 99 |

| SMILES | inhibition [%] |
| --- | --- |
| CCN(CC)C(=O)[C@H]1CC[C@H]2[C@@H]3CC[C@H]4N(C)C(=O)C=C[C@]4(C)[C@H]3CC[C@]12C | 63 |
| C[C@]12CCC(=O)NC1CC[C@@H]1[C@@H]2CC[C@@]2(C)[C@H]1CC[C@@]21CCCO1 (some centres not stated) | 68 |
| CCOC(=O)C[C@H]1CC[C@H]2[C@@H]3CC[C@H]4N(C)C(=O)CC[C@]4(C)[C@H]3CC[C@]12C | 88 |
| CCN(CC)C(=O)[C@H]1CC[C@H]2[C@@H]3CC[C@H]4NC(=O)C=C[C@]4(C)[C@H]3CC[C@]12C | 74 |
| CCN(CC)C(=O)C[C@H]1CC[C@H]2[C@@H]3CCC4N(C)C(=O)CC[C@]4(C)[C@H]3CC[C@]12C (some centres not stated) | 97 |
| CCN1C(=O)CC[C@@]2(C)C1CC[C@@H]1[C@@H]2CC[C@@]2(C)[C@H]1CC[C@@]21CCCO1 (some centres not stated) | 27 |
| COC(=O)CCC(C)[C@H]1CC[C@H]2[C@@H]3CCC4N(C)C(=O)CC[C@]4(C)[C@H]3CC[C@]12C (some centres not stated) | 84 |
| CC12CCC(=O)NC1CCC1C2CCC2(C)C1CC[C@@H]2O (some centres not stated) | 57 |
| CCN(CC)C(=O)CCC(C)[C@H]1CC[C@H]2[C@@H]3CCC4N(C)C(=O)CC[C@]4(C)[C@H]3CC[C@]12C (some centres not stated) | 100 |
| CCN(CC)C(=O)[C@H]1CC[C@H]2[C@@H]3CC[C@H]4N(C)C(=O)CC[C@]4(C)[C@H]3CC[C@]12C | 99 |
| CCCCCCCCNC(=O)[C@H]1CCC2C3CCC4N(C)C(=O)CCC4(C)C3CCC21C (some centres not stated) | 100 |
| CC(=O)O[C@H]1CCC2C3CC[C@H]4CC(=O)NCCC4(C)C3CCC21C (some centres not stated) | 0 |
| CC(=O)[C@H]1CCC2C3CCC4NC(=O)CCC4(C)C3CCC21C (some centres not stated) | 100 |
| CC(=O)O[C@H]1CCC2C3CC[C@H]4CC(=O)NCC4(C)C3CCC21C (some centres not stated) | 35 |
| CC(=O)O[C@H]1CCC2C3CC[C@H]4CNC(=O)CCC4(C)C3CCC21C (some centres not stated) | 0 |
| CC(C)N(C(=O)[C@H]1CC[C@H]2[C@@H]3CCC4N(C)C(=O)CC[C@]4(C)[C@H]3CC[C@]12C)C(C)C (some centres not stated) | 100 |
| CC(CCC(=O)O)[C@H]1CC[C@H]2[C@@H]3CCC4N(C)C(=O)CC[C@]4(C)[C@H]3CC[C@]12C (some centres not stated) | 88 |
| CCN(CC)C(=O)[C@H]1CC[C@H]2[C@@H]3CC[C@@H]4NC(=O)CC[C@]4(C)[C@H]3CC[C@]12C | 95 |
| CCN(CC)C(=O)[C@H]1CCC2C3CCC4N(CCO)C(=O)CCC4(C)C3CCC21C (some centres not stated) | 0 |
| CN1C(=O)CC[C@@]2(C)C1CC[C@@H]1[C@@H]2CC[C@@]2(C)[C@H]1CC[C@@]21CCCO1 (some centres not stated) | 81 |
| CN1C(=O)CCC2(C)C3CCC4(C)/C(=C/C(=O)O)CCC4C3CCC12 (configuration not stated) | 92 |

| SMILES | inhibition [%] |
| --- | --- |
| CCN(CC)C(=O)[C@H]1CCC2C3CCC4N(c5ccccc5)C(=O)CCC4(C)C3CCC21C (some centres not stated) | 5 |
| CCN(CC)C(=O)[C@H]1CCC2C3CCC4N(NC)C(=O)CCC4(C)C3CCC21C (some centres not stated) | 24 |
| CN1C(=O)CCC2(C)C3CCC4(C)C(CC[C@@H]4C(N)=O)C3CCC12 (some centres not stated) | 91 |
| CC(=O)[C@H]1CC[C@H]2[C@@H]3CC[C@H]4CS(=O)(=O)C[C@]4(C)[C@H]3CC[C@]12C (stereo in doubt; 42) | 13 |
| CN1C(=O)CCC2(C)C1=CCC1C2CCC2(C)C1CC[C@@H]2O (some centres not stated) | 36 |
| CCCCCCCCCC[C@H]1CCC2C3CCC4N(C)C(=O)CCC4(C)C3CCC21C (some centres not stated) | 7 |
| CC(=O)[C@H]1CCC2C3CCC4N(C)C(=O)CCC4(C)C3CCC21C (some centres not stated) | 100 |
| CC(O)[C@@]1(O)CC[C@H]2[C@@H]3CCC4N(C)C(=O)CC[C@]4(C)[C@H]3CC[C@@]21C (some centres not stated) | 100 |
| CC(=O)N[C@@H]1CC[C@H]2[C@@H]3CCC4N(C)C(=O)CC[C@]4(C)[C@H]3CC[C@]12C (some centres not stated) | 87 |
| CCN(CC)C(=O)[C@H]1CCC2C3CCC4N(C)/C(=N/O)CCC4(C)C3CCC21C (some centres not stated) | 77 |
| CCN(CC)C(=O)[C@H]1CCC2C3CCC4N(C)C(=O)CC4(C)C3CCC21C (some centres not stated) | 7 |
| CCN(CC)C(=O)[C@H]1CCC2C3CCC4N(C)/C(=N\C)CCC4(C)C3CCC21C (some centres not stated) | 49 |
| CCN(CC)C(=O)[C@H]1CC[C@H]2[C@@H]3CC[C@@H]4N(C)C(=O)CC[C@]4(C)[C@H]3CC[C@]12C | 7 |
| CC(O)[C@H]1CC[C@H]2[C@@H]3CCC4N(C)C(=O)CC[C@]4(C)[C@H]3CC[C@]12C (some centres not stated) | 100 |
| CC(=O)O[C@H]1CCC2C3CC[C@H]4NC(=O)CCCC4(C)C3CCC21C (some centres not stated) | 94 |
| CCN(CC)C(=O)/C=C1\CC[C@H]2[C@@H]3CCC4N(C)C(=O)CC[C@]4(C)[C@H]3CC[C@]12C (some centres not stated) | 100 |
| CCN(CC)C(=O)[C@H]1CCC2C3CCC4N(C)CCCC4(C)C3CCC21C (some centres not stated) | 44 |
| CN1C(=O)CC[C@@]2(C)C1CC[C@H]1[C@@H]3CC[C@H](C(=O)O)[C@@]3(C)CC[C@@H]12 (some centres not stated) | 90 |
| CC(CO)[C@H]1CC[C@H]2[C@@H]3CCC4N(C)C(=O)CC[C@]4(C)[C@H]3CC[C@]12C (some centres not stated) | 100 |
| CCNC(=O)[C@H]1CCC2C3CCC4N(C)C(=O)CCC4(C)C3CCC21C (some centres not stated) | 83 |
